Test results reported in ChEMBL document CHEMBL4699393, “Meridianin D analogues possess antibiofilm activity against Mycobacterium smegmatis” (RSC Med Chem, 2020).
Converted amounts (≈) assume the structure as drawn.

Key:
[1] = system: Mycolicibacterium smegmatis; assay: Antibiofilm activity against Mycobacterium smegmatis mc2 155 ATCC 700084 assessed as inhibition of biofilm formation measured after 24 hrs by crystal violet reporter assay; format: functional, organism-based; conditions: MC2 155 ATCC 700084, 24 h
[2] = system: Mycolicibacterium smegmatis; assay: Antibiofilm activity against Mycobacterium smegmatis mc2 155 ATCC 700084 assessed as dispersion of preformed biofilms measured after 24 hrs by crystal violet reporter assay; format: functional, organism-based; conditions: MC2 155 ATCC 700084, 24 h
Procedure, shortened: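 Cultures (48 h) diluted to 0.01 in M9 minimal salts with glucose, MgSO4 and CaCl2 in PVC plates. Biofilm grown stationary at 37 °C for 48 h, washed, then fresh medium with compound added for 24 h at 37 °C. Stained with 0.1% crystal violet 30 min, solubilised in 95% ethanol, OD540 read. Media blanks subtracted. Dispersion calculated against untreated biofilm wells. At least three repeats.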

[3] = Hemolytic activity in sheep RBC assessed as hemolysis at 500 uM measured after 1 hr by UV spectrometer analysis; format: ADME, cell-based, Ovis aries, Erythrocyte; conditions: sheep red blood cells (erythrocytes), read-out: Activity
Procedure, shortened: (§1)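 Mechanically defibrinated sheep blood was centrifuged, and the cells were washed and resuspended in PBS three times, then diluted 10-fold. Compound was added from DMSO stock. Controls were 1% Triton X (100% lysis) and PBS (zero lysis). Samples were incubated 1 h at 37 °C with shaking at 200 rpm, then centrifuged. Supernatant was diluted 40-fold in distilled water and read at A540. Run in duplicate, repeated at least twice.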

[4] = Hemolytic activity in sheep RBC assessed as hemolysis at 200 uM measured after 1 hr by UV spectrometer analysis; format: ADME, cell-based, Ovis aries, Erythrocyte; conditions: sheep red blood cells (erythrocytes), read-out: Activity; procedure, shortened: as §1
[5] = system: Mycolicibacterium smegmatis; assay: Potentiation of Cefotaxime-induced antibacterial activity against Mycobacterium smegmatis mc2 155 ATCC 700084 assessed as fold reduction in Cefotaxime MIC at 30 uM incubated for 48 hrs by alamarblue dye based broth microdilution method; format: functional
Procedure, shortened: (§2)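 Inoculum from 48 h cultures set to 5 x 10^5 CFU/mL in 7H9 + ADC and pre-dosed with compound from DMSO stock at fixed concentration. β-lactam two-fold serially diluted from top concentration, with an antibiotic-only control series. Stationary 37 °C for 48 h, then alamarBlue for 8 h. MIC is the lowest blue (non-viable) well. Fold reduction is relative to the antibiotic-only MIC. Duplicates, at least two repeats.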

[6] = system: Mycolicibacterium smegmatis; assay: Potentiation of oxacillin-induced antibacterial activity against Mycobacterium smegmatis mc2 155 ATCC 700084 assessed as fold reduction in oxacillin MIC at 30 uM incubated for 48 hrs by alamarblue dye based broth microdilution method; format: functional; procedure, shortened: as §2
[7] = system: Mycolicibacterium smegmatis; assay: Potentiation of Cefoxitin-induced antibacterial activity against Mycobacterium smegmatis mc2 155 ATCC 700084 assessed as fold reduction in Cefoxitin MIC at 30 uM incubated for 48 hrs by alamarblue dye based broth microdilution method; format: functional; procedure, shortened: as §2
[8] = system: Mycolicibacterium smegmatis; assay: Potentiation of Ceftazidime-induced antibacterial activity against Mycobacterium smegmatis mc2 155 ATCC 700084 assessed as fold reduction in Ceftazidime MIC at 30 uM incubated for 48 hrs by alamarblue dye based broth microdilution method; format: functional; procedure, shortened: as §2
[9] = system: Mycolicibacterium smegmatis; assay: Potentiation of Ampicillin-induced antibacterial activity against Mycobacterium smegmatis mc2 155 ATCC 700084 assessed as fold reduction in Ampicillin MIC at 30 uM incubated for 48 hrs by alamarblue dye based broth microdilution method; format: functional; procedure, shortened: as §2
[10] = system: Mycolicibacterium smegmatis; assay: Potentiation of Cefotaxime-induced antibacterial activity against Mycobacterium smegmatis mc2 155 ATCC 700084 assessed as Cefotaxime MIC at 30 uM incubated for 48 hrs by alamarblue dye based broth microdilution method (reference value: 128 ug/ml); format: functional; procedure, shortened: as §2
[11] = system: Mycolicibacterium smegmatis; assay: Potentiation of Oxacillin-induced antibacterial activity against Mycobacterium smegmatis mc2 155 ATCC 700084 assessed as Oxacillin MIC at 30 uM incubated for 48 hrs by alamarblue dye based broth microdilution method (Rvb =512 ug/ml); format: functional; procedure, shortened: as §2
[12] = system: Mycolicibacterium smegmatis; assay: Potentiation of Cefoxitin-induced antibacterial activity against Mycobacterium smegmatis mc2 155 ATCC 700084 assessed as Cefoxitin MIC at 30 uM incubated for 48 hrs by alamarblue dye based broth microdilution method (reference value: 16 ug/ml); format: functional; procedure, shortened: as §2
[13] = system: Mycolicibacterium smegmatis; assay: Potentiation of Ceftazidime-induced antibacterial activity against Mycobacterium smegmatis mc2 155 ATCC 700084 assessed as Ceftazidime MIC at 30 uM incubated for 48 hrs by alamarblue dye based broth microdilution method (reference value: 512 ug/ml); format: functional; procedure, shortened: as §2
[14] = system: Mycolicibacterium smegmatis; assay: Potentiation of Ampicillin-induced antibacterial activity against Mycobacterium smegmatis mc2 155 ATCC 700084 assessed as Ampicillin MIC at 30 uM incubated for 48 hrs by alamarblue dye based broth microdilution method (reference value: 128 ug/ml); format: functional; procedure, shortened: as §2
[15] = system: Mycolicibacterium smegmatis; assay: Antibacterial activity against Mycobacterium smegmatis mc2 155 ATCC 700084 assessed as inhibition of bacterial growth incubated for 48 hrs by alamarblue dye based broth microdilution method; format: functional
Procedure, shortened: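 Inoculum from 48 h cultures set to 5 x 10^5 CFU/mL in 7H9 + ADC. Compound in DMSO two-fold serially diluted from 200 µM top concentration. Stationary 37 °C for 48 h, then alamarBlue for 8 h at 37 °C. MIC is the lowest concentration with no viable bacteria (blue, not pink). Duplicate wells, at least two independent repeats.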

**Q.** Which IC50 [1] does the source give for `Nc1nc(-c2c[nH]c3cc(Br)ccc23)c[nH]1` here?
**A.** 7.5 µM

**Q.** What about the EC50 [2] of the same molecule?
**A.** 27.9 µM

**Q.** What about the hemolysis at 1 h, 500 µM [3] of the same molecule?
**A.** 14%

**Q.** What about the hemolysis at 1 h, 200 µM [4] of the same molecule?
**A.** 7%

**Q.** What about the “fold change (FC)” value [5] of the same molecule?
**A.** 0

**Q.** What about the “fold change (FC)” value [6] of the same molecule?
**A.** 0

**Q.** And the “fold change (FC)” value [7]?
**A.** 0

**Q.** What about the “fold change (FC)” value [8] of the same molecule?
**A.** 4

**Q.** What about the “fold change (FC)” value [9] of the same molecule?
**A.** 0

**Q.** What about the MIC [10] of the same molecule?
**A.** 128 µg/mL

**Q.** What about the MIC [11] of the same molecule?
**A.** 512 µg/mL

**Q.** What about the MIC [12] of the same molecule?
**A.** 16 µg/mL

**Q.** What about the MIC [13] of the same molecule?
**A.** 128 µg/mL

**Q.** And the MIC [14]?
**A.** 128 µg/mL

**Q.** And the MIC [15]?
**A.** 100 µM (≈ 27.7 µg/mL)
